Results reported in the RNAGym collection of RNA variant scans (doi:10.1126/science.aae0568).
Fewer inactive variants are shown than the library holds.

B1: tRNA (parent)
chain: GUUCCGUUGGCGUAAUGGUAACGCGUCUCCCUCCUAAGGAGAAGACUGCGGGUUCGAGUCCCGUACGGAACG

Variants of: B1
Assay: yeast fitness relative to wild type (ratio to wild type); higher = fitter; tRNA-Arg(CCU), competitive growth, 37 C, YPD
How it was run: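 Gene amplicons from the start population and from each of six end populations were read by 100-nucleotide paired-end sequencing. Those end populations came from pooled Saccharomyces cerevisiae strains carrying tRNA-Arg(CCU) gene variants at the native locus, competed in YPD at 37°C for 24 hours. Fitness relative to wild type was worked out from changes in genotype frequencies. Genotypes needed ≥ 100 starting reads, and estimates < 0.5 were set to 0.5.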

Variant | yeast fitness
C4U U47A U54C C61A | ≤ 0.5
C4U U47A G67A | 0.607
C4U U8A U13C A37G C46A | ≤ 0.5
C5A A14U C24U A40C | 0.564
C4U U26A G38A G63C | ≤ 0.5
C5A A15C C29A C60G | ≤ 0.5
C4U G38C A65G | 0.621
C5A A14G C24A C66G | ≤ 0.5
C4U G48C A70U | 0.542
C4U G63C | 0.782
C4U G63A | 0.894
C4U G68A | 0.856
C4U G68U | 0.888
C4U G68C | 0.963
C4U U8A C33U A36U | 0.545
C4U G58C A69C | 0.765
C4U U16A U26C C27A U47C | ≤ 0.5
C4U U64G | 1.09
C4U U64A | 0.852
C4U G44C A57U | 0.595
C4U U8A U16C A20U C29U A45C | ≤ 0.5
C4U U32A A69U | 0.601
C4U U8C A69U | 0.875
C4U U8A U13C C46A C61U | ≤ 0.5

Variant | yeast fitness
C5A A14C C49A | ≤ 0.5
C4U U7A C46G A65C | 0.535
C5A A15G G18C C29A U54A | ≤ 0.5
C4U U7A A36U A65G | 0.535
C4U U7C A57U C61U | ≤ 0.5
C4U U54A C62U | ≤ 0.5
C4U U8C A37U A45U C49U | ≤ 0.5
C5A A14G C22G A37U | 0.683
C4U U28G C61U C62U | ≤ 0.5
C4U U19C | 0.927
C4U U19A | 1.04
C4U U35G A65G | 0.607
C4U G48C C66U | 0.729
C5A A14G C24A U32C | ≤ 0.5
C4U G48A G50A | 0.961
C4U U7A A45U A57G | ≤ 0.5
C4U U32G A57G | ≤ 0.5
C5A A15G C33A C61U G67A | ≤ 0.5
C4U U13C G25A C60A C62U | ≤ 0.5
C4U U8C A36G G44C | 0.676
C5A A14U | 0.654
C5A A14G | 0.912
C4U U19A A42C | 0.825
C4U U7A G68A | ≤ 0.5

Variant | yeast fitness
C5A A15C C27U C30U U32G U35A A37C U54A | ≤ 0.5
C4U U32A G41C A43C | ≤ 0.5
C4U U7A A36U A70G | ≤ 0.5
C4U G50A | 0.965
C4U G38C | 0.825
C4U U16A A20U U35C G39C A42C G48A | 0.582
C4U G38C C61U C66U | ≤ 0.5
C4U U7A A36G | ≤ 0.5
C4U U7A A36U | 0.567
C4U U16C U32A G58A C60U | ≤ 0.5
C4U U13C U26A G63C | ≤ 0.5
C4U U8G U19A A21C A70U | ≤ 0.5
C4U U7A C22U U54C C66U G68C A69U | ≤ 0.5
C4U U8G A15U | ≤ 0.5
C5A A14C A21U C34U G38C | ≤ 0.5
C4U G44U | 0.757
C4U U13C A14G | 0.587
C4U U13C | 0.884
C4U U13A | 1.1
C4U U7A C30G C34G A40C | 0.512
C4U G39A A42G G67A | ≤ 0.5
C4U G48C G67U A69C | ≤ 0.5
C4U U32A U35C | 0.511
C4U U35C A70U | 0.711

Variant | yeast fitness
C4U U26C G44A | 0.569
C4U U7G C11G C46G | ≤ 0.5
C4U G44A C61G | ≤ 0.5
C4U U28C A36C G51A C66A | ≤ 0.5
C4U U35G A45U | 0.583
C4U U7A C30G C34G A40C A65U | ≤ 0.5
C5A A15G A36G | ≤ 0.5
C5A A14G U26A A37U G41A C62U | ≤ 0.5
C4U G38C C61U | 0.54
C4U U13G C29U C34U | ≤ 0.5
C4U U7A C30G C34G A40C A57U | ≤ 0.5
C4U U19C C31A | ≤ 0.5
C4U U16A A20G C66U | ≤ 0.5
C4U U16G A43U | 1.13
C5A A14G A20U A37C C49A | ≤ 0.5
C4U G38C G50A A70G | ≤ 0.5
C4U G44C A69U A70G | ≤ 0.5
C5A A14G C55A A70U | ≤ 0.5
C4U G44C G67A | 0.768
C4U U8G G12A C55U | ≤ 0.5
C5A A15G C61A | ≤ 0.5
C4U G52A A70U | 0.604
C4U U8C U47A | 0.601
C5A A14G C24G C31U A43G | ≤ 0.5

Variant | yeast fitness
C4U U7A C49U | 0.58
C4U U8A | 0.66
C4U U8C | 0.942
C4U U8C C27G A45C U47C C55U | ≤ 0.5
C4U G48A U54G | ≤ 0.5
C4U U16A A37U C49U C61G A70G | ≤ 0.5
C4U U13A C46U U53A | 0.633
C4U U35A G44C C66U G67U A70G | ≤ 0.5
C4U U7C A15C U16G A70G | ≤ 0.5
C4U G41C G48A C61A | ≤ 0.5
C4U U19C A43U | 0.955
C4U G67C | 0.829
C4U U26A G52C | 0.569
C4U U26C C31A C49G G63C A69U | ≤ 0.5
C4U U13A G23A C24A A36U G39C C62A U64A | ≤ 0.5
C4U U47A G51C A70U | ≤ 0.5
C4U U8C A37U A45U C49U A65G | ≤ 0.5
C5A A14G A37G C49G C55U G56C G68A | ≤ 0.5
C5A A14G A15G C22G A37U | ≤ 0.5
C4U U28C C29U G63C A65U | ≤ 0.5
C4U G41C C61A | ≤ 0.5
C4U U26A | 0.86
C4U U16C C34A A42U | 0.726
C4U G52C C61A | 0.581

Variant | yeast fitness
C4U U8A U13C A57C | ≤ 0.5
C4U G39A A42G G63A G67A | ≤ 0.5
C5A A15G C31U | 0.657
C4U U8A A36C C61U | ≤ 0.5
C4U G52C | 0.726
C4U U13A A14U C29U A37G A57C | ≤ 0.5
C4U G51C U59G U64C | ≤ 0.5
C4U U19A C30G A36C | 0.55
C5A A15C C29A A42C A45G | 0.551
C4U G44A G58A | 0.974
C5A A14G A20G C30A A40U G41C C61G G63C | ≤ 0.5
C4U G56A A70C | 0.754
C4U G50A G67C | 0.578
C4U G50A G67A | 0.553
C5A A14G C22G C60U C61U | ≤ 0.5
C4U G38A U47C | 0.501
C4U U19A C27G A43U C46A C49U | ≤ 0.5
C4U U59C C61A | ≤ 0.5
C4U U16A A37U A65U | ≤ 0.5
C5A A14C U26A C34U C55G | ≤ 0.5
C4U U8C A15C G63C | ≤ 0.5
C4U U13A G23A A36U G39C C62A U64A | 0.537
C4U G44A U47C G56A | ≤ 0.5
C5A A14C A43C | ≤ 0.5

Variant | yeast fitness
C4U U13A U59A | 0.811
C4U U59A | 0.999
C4U U59G | 0.909
C4U U26A C46U | 0.972
C4U U32G A40C | 0.57
C5A A14C A45G | ≤ 0.5
C5A A14G C31U | 0.721
C4U U8A A20G C24A | ≤ 0.5
C4U U28C A36C | ≤ 0.5
C4U U7C C29G C49A | ≤ 0.5
C4U U8A C22U | ≤ 0.5
C4U U16A A65C | 0.612
C4U U7A U13A U32C G44C | 0.718
C4U U7A A20G G23A U26G | ≤ 0.5
C4U U35A A43U C62U G67C G68A | ≤ 0.5
C5A A14U C27U C49G | ≤ 0.5
C4U G39C U59G C62A | ≤ 0.5
C4U G41C | 0.819
C4U U7A G50C | ≤ 0.5
C4U U28G | 0.772
C4U U28C | 1.02
C4U U8A U32G U35A C62U | 0.707
C4U U26C A42U G50C A65U | 0.552
